Measurements: PubChem BioAssay
Unmarked numbers belong to inactive results.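 The calls were made as follows: active = viability at or below 30% in both replicate assays; inconclusive = viability at or below 30% in just one of the two assays; inactive = the rest.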

Experiment: HUVEC growth inhibition – cell-based, human, primary screen (AID 575);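 also: 100% = median of untreated cell wells with 0.1% DMSO on each plate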
Settings: HUVEC proliferation, CellTiter-Glo luminescence, 72 h; at 10 µM; active compounds read low
Summary of the method: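 system = HUVEC primary cells | amount = 1250 cells/well | buffer or medium = supplemented EBM, 2% fetal bovine serum | dosing = single-point 10 µM, DMSO 0.1% final | times = 72 h compound incubation | detection = CTG luminescence | read-out = % viability relative to median vehicle-well signal on each plate | control set = vehicle and MePR control wells | format = collagen-coated 384-well format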

| Structure (SMILES) | viability |
| --- | --- |
| CCCc1cc(C(=O)Nc2ccccc2SC)no1 | 104% |
| Cc1ccc(C(=O)OCC(=O)Nc2ccc3c(c2)OCO3)o1 | 102% |
| COC(=O)C(C#N)C(=C1C(=O)CC(C)(C)CC1=O)c1ccc(O)cc1 (stereo unspecified) | 96.5% |
| COC(=O)c1cc(OC)c(OC)cc1NC(=O)c1ccc(Br)o1 | 101% |
| COc1cccc(NC(=O)CSc2nnc(Cc3cccn3C)n2-c2ccc(F)cc2)c1 | 85.7% |
| CCOc1ccc(N(CC(=O)OC)S(=O)(=O)c2ccc(OC)c(OC)c2)cc1 | 87.2% |
| COC(=O)C1=C(C)NC(C)=C(C(=O)OC)C1C1CC=CCC1 (stereo unspecified) | 75.4% |
| CCCCCn1c(=O)[nH]c2cc(C(=O)NCCN3CCOCC3)ccc2c1=O | 114% |
| COc1ccccc1OCC(=O)N1CCN(c2ccccc2OC)CC1 | 111% |
| COc1cccc(-c2nc(CS(=O)(=O)CC(=O)N3CCN(c4ccccn4)CC3)c(C)o2)c1 | 81% |
| CC1C(=O)C(C)C(c2cccs2)NC1c1cccs1 (stereo unspecified) | 101% |
| COc1ccc(N2C(=O)CCC(C(=O)N3CCCCC3)C2c2ccc(OC)c(OC)c2)cc1 (stereo unspecified) | 92.3% |
| COc1cccc(NC(=O)c2nc3nc(C)cc(C(F)F)n3n2)c1 | 93.9% |
| O=C(NCCN1CCOCC1)c1ccc2c(c1)N(Cc1ccccc1F)C(=O)CS2 | 95% |
| CCn1cc(C(=O)NCc2ccccc2OC)c(=O)c2cc(S(=O)(=O)N(C)C)ccc21 | 78.3% |
| CC1Cn2c(nnc2-c2ccc(F)cc2)S1 (stereo unspecified) | 107% |
